Assay [1] concerns Pseudomonas aeruginosa. Kind of assay: Antibacterial activity against Pseudomonas aeruginosa isolate 9BR by Etest. Format: functional.
For assay [2], the system named is Pseudomonas aeruginosa. Briefly: Antibacterial activity against Pseudomonas aeruginosa isolate 19BR by Etest. Format: functional.
In assay [3] the test system is Pseudomonas aeruginosa. Briefly: Antibacterial activity against Pseudomonas aeruginosa isolate 213BR by Etest. Format: functional.
The test system of assay [4] is Pseudomonas aeruginosa. Briefly: Antibacterial activity against Pseudomonas aeruginosa isolate 9BR assessed as lowest concentration at which no growth observed after 48 hrs by broth microdilution method. The format is functional, organism-based. In general terms: In broth dilution the organism is exposed to a series of concentrations in liquid medium.
In assay [5] the test system is Pseudomonas aeruginosa. Kind of assay: Antibacterial activity against Pseudomonas aeruginosa isolate 19BR assessed as lowest concentration at which no growth observed after 48 hrs by broth microdilution method. Format: functional, organism-based. The gist of the method:
(§1)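 Broth microdilution per CLSI M7-A6/M100-S15 in cation-adjusted Mueller-Hinton broth, 37°C, 48 h; polymyxin B 0.03 to 32 μg/ml, triplicate runs per isolate. Liberal MIC read as the lowest-concentration well without visible growth; skipped wells (isolated no-growth wells below wells with growth) noted.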

The test system of assay [6] is Pseudomonas aeruginosa. Briefly: Antibacterial activity against Pseudomonas aeruginosa isolate 213BR assessed as lowest concentration at which no growth observed after 48 hrs by broth microdilution method. Format: functional, organism-based. Summed up:
as §1

The subject of assay [7] is Pseudomonas aeruginosa. Kind of assay: Antibacterial activity against Pseudomonas aeruginosa isolate 9BR assessed as growth after the skipped wells was observed after 48 hrs by broth microdilution method. Format: functional, organism-based.
Assay [8] concerns Pseudomonas aeruginosa. Kind of assay: Antimicrobial activity against Pseudomonas aeruginosa isolate 19BR assessed as inhibition of growth at 2 ug/ml after 24 hrs. The format is functional, organism-based. The gist of the method:
(§2)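 Growth curves run in triplicate: overnight cultures diluted 1:20 into cation-adjusted Mueller-Hinton broth with 0, 0.125 or 2 μg/ml polymyxin B; OD600 read every 20 min for 24 h.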

Assay [9] concerns Pseudomonas aeruginosa. Briefly: Antimicrobial activity against Pseudomonas aeruginosa isolate 213BR assessed as inhibition of growth at 2 ug/ml after 24 hrs. Format: functional, organism-based. Summed up: as §2
Assay [10] relates to Pseudomonas aeruginosa. Briefly: Increase in arnB gene expression in compound-resistant Pseudomonas aeruginosa isolate 9BR by quantitative PCR analysis. The format is functional, organism-based. Summed up: (§3)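 Cells taken from MIC-plate wells at 0, 0.125 or 2 μg/ml polymyxin B, regrown in 10 ml CAMHB at the same level, shaken at 37°C to OD600 0.5. Total RNA (4 μg) reverse-transcribed; qPCR normalised to rpsL and expressed relative to PAO1 without polymyxin B. Triplicate cultures on separate days from individual MIC plates, each run at least in duplicate.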

Assay [11] has as its system Pseudomonas aeruginosa. Briefly: Increase in PA4773 gene expression in compound-resistant Pseudomonas aeruginosa isolate 9BR by quantitative PCR analysis. Format: functional, organism-based. Summed up: as §3
The subject of assay [12] is Pseudomonas aeruginosa. Briefly: Effect on phoQ gene expression in Pseudomonas aeruginosa PAO1 at 2 ug/ml by quantitative PCR analysis. Format: functional, organism-based. Summed up: (§4)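 Cells from MIC plate wells regrown in cation-adjusted Mueller-Hinton broth with 0, 0.125 or 2 μg/ml polymyxin B at 37°C with shaking to OD600 0.5. Total RNA (4 μg) reverse-transcribed for qPCR of phoQ, arnB and PA4773, with rpsL as control. Expression is relative to untreated PAO1; triplicate biological repeats, each at least in duplicate.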

Assay [13] has as its system Pseudomonas aeruginosa. Kind of assay: Effect on arnB gene expression in Pseudomonas aeruginosa PAO1 at 2 ug/ml by quantitative PCR analysis. Format: functional, organism-based. The gist of the method:
as §4

Assay [14] relates to Pseudomonas aeruginosa. Briefly: Effect on PA4773 gene expression in Pseudomonas aeruginosa PAO1 at 2 ug/ml by quantitative PCR analysis. Format: functional, organism-based. Summed up: as §4
Assay [15] has as its system Pseudomonas aeruginosa. Briefly: Increase in phoQ gene expression in Pseudomonas aeruginosa isolate 19BR at 2 ug/ml by quantitative PCR analysis. Format: functional, organism-based. Summed up: as §4
For assay [16], the system named is Pseudomonas aeruginosa. Briefly: Increase in arnB gene expression in Pseudomonas aeruginosa isolate 19BR at 2 ug/ml by quantitative PCR analysis. Format: functional, organism-based. The gist of the method:
as §4

The test system of assay [17] is Pseudomonas aeruginosa. Kind of assay: Increase in PA4773 gene expression in Pseudomonas aeruginosa isolate 19BR at 2 ug/ml by quantitative PCR analysis. The format is functional, organism-based. Summed up:
as §4

The test system of assay [18] is Pseudomonas aeruginosa. Briefly: Increase in phoQ gene expression in Pseudomonas aeruginosa isolate 213BR at 2 ug/ml by quantitative PCR analysis. The format is functional, organism-based. Summed up:
as §4

Assay [19] has as its system Pseudomonas aeruginosa. Kind of assay: Increase in arnB gene expression in Pseudomonas aeruginosa isolate 213BR at 2 ug/ml by quantitative PCR analysis. Format: functional, organism-based. Summed up: as §4
The test system of assay [20] is Pseudomonas aeruginosa. Briefly: Increase in PA4773 gene expression in Pseudomonas aeruginosa isolate 213BR at 2 ug/ml by quantitative PCR analysis. Format: functional, organism-based. Summed up:
as §4

In assay [21] the test system is Pseudomonas aeruginosa. Kind of assay: Antimicrobial activity against Pseudomonas aeruginosa PAO1 assessed as outer membrane permeabilization by fluorescence spectrophotometer using NPN fluorescent probe. Format: functional, organism-based. The gist of the method:
(§5)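 Cells grown in cation-adjusted Mueller-Hinton broth with 0, 0.125 or 2 μg/ml polymyxin B (preincubation), subcultured 1:100 to mid-log, washed, resuspended to OD600 0.5 in 5 mM HEPES pH 7.2 with 5 μM CCCP. NPN 10 μM final added for baseline. Polymyxin B then added at 0.25–64 μg/ml final; fluorescence ex 350/em 420 nm.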

Assay [22] relates to Pseudomonas aeruginosa. Kind of assay: Antimicrobial activity against Pseudomonas aeruginosa isolate 19BR assessed as outer membrane permeabilization by fluorescence spectrophotometer using NPN fluorescent probe. Format: functional, organism-based. The gist of the method:
as §5

Assay [23] deals with Pseudomonas aeruginosa. Kind of assay: Antimicrobial activity against Pseudomonas aeruginosa isolate 9BR assessed as outer membrane permeabilization by fluorescence spectrophotometer using NPN fluorescent probe. Format: functional, organism-based. Summed up:
as §5

The subject of assay [24] is Pseudomonas aeruginosa. Kind of assay: Antimicrobial activity against Pseudomonas aeruginosa PAO1 assessed as outer membrane permeabilization at 4 ug/ml by fluorescence spectrophotometer using NPN fluorescent probe. The format is functional, organism-based. The gist of the method: as §5
Assay [25] relates to Pseudomonas aeruginosa. Kind of assay: Antimicrobial activity against Pseudomonas aeruginosa isolate 9BR assessed as outer membrane permeabilization at => […] ug/ml by fluorescence spectrophotometer using NPN fluorescent probe. Format: functional, organism-based.
The test system of assay [26] is Pseudomonas aeruginosa. Briefly: Antimicrobial activity against Pseudomonas aeruginosa isolate 19BR assessed as outer membrane permeabilization at => 8 ug/ml by fluorescence spectrophotometer using NPN fluorescent probe. Format: functional, organism-based. The gist of the method: as §5
For assay [27], the system named is Pseudomonas aeruginosa. Kind of assay: Antimicrobial activity against Pseudomonas aeruginosa PAO1 assessed as outer membrane permeabilization at 0.125 ug/ml by fluorescence spectrophotometer using NPN fluorescent probe. The format is functional, organism-based. Summed up: as §5
For assay [28], the system named is Pseudomonas aeruginosa. Kind of assay: Antimicrobial activity against 2 ug/ml compound pretreated Pseudomonas aeruginosa isolate 9BR assessed as outer membrane permeabilization at 8 ug/ml by fluorescence spectrophotometer using NPN fluorescent probe. Format: functional, organism-based. Summed up:
as §5

Assay [29] deals with Pseudomonas aeruginosa. Briefly: Antimicrobial activity against 2 ug/ml compound pretreated Pseudomonas aeruginosa isolate 19BR assessed as outer membrane permeabilization at 8 ug/ml by fluorescence spectrophotometer using NPN fluorescent probe. Format: functional, organism-based. Summed up: as §5
Assay [30] deals with Pseudomonas aeruginosa. Kind of assay: Antibacterial activity against Pseudomonas aeruginosa isolate 19BR assessed as growth after the skipped wells was observed after 48 hrs by broth microdilution method. The format is functional, organism-based.
Assay [31] has as its system Pseudomonas aeruginosa. Kind of assay: Antibacterial activity against Pseudomonas aeruginosa isolate 213BR assessed as growth after the skipped wells was observed after 48 hrs by broth microdilution method. Format: functional, organism-based.
The subject of assay [32] is Pseudomonas aeruginosa. Briefly: Antimicrobial activity against Pseudomonas aeruginosa isolate 9BR assessed as inhibition of growth at 0.25 ug/ml after 24 hrs. Format: functional, organism-based.
For assay [33], the system named is Pseudomonas aeruginosa. Briefly: Antibacterial activity against Pseudomonas aeruginosa isolate 9BR by Etest in presence of beta-lactamase inhibitor Tazobactam. Format: functional.
In assay [34] the test system is Pseudomonas aeruginosa. Kind of assay: Antibacterial activity against Pseudomonas aeruginosa isolate 19BR by Etest in presence of beta-lactamase inhibitor Tazobactam. The format is functional.
Assay [35] concerns Pseudomonas aeruginosa. Briefly: Antibacterial activity against Pseudomonas aeruginosa isolate 213BR by Etest in presence of beta-lactamase inhibitor Tazobactam. The format is functional.

Active and inactive are the calls of the source. The rule behind the calls is not given here.

The term MIC denotes the least concentration at which growth counts as inhibited. Consider `CO/N=C(\C(=O)N[C@@H]1C(=O)N2C(C(=O)[O-])=C(C[N+]3(C)CCCC3)CS[C@H]12)c1csc(N)n1` [CEFEPIME], for which the MIC in assay [1], in assay [2] and in [3] was over 256 µg/mL each time.

As to `CC(C)(O/N=C(\C(=O)N[C@@H]1C(=O)N2C(C(=O)[O-])=C(C[n+]3ccccc3)CS[C@H]12)c1csc(N)n1)C(=O)O` [CEFTAZIDIME], the minimum inhibitory concentration (MIC) in assay [1], in [2] and in assay [3] was over 256 µg/mL throughout.

Consider POLYMYXIN B, for which the minimum inhibitory concentration (MIC) in [4] was determined as 64 µg/mL; in assay [5], 0.25 µg/mL; in assay [6], 0.5 µg/mL; in [7], 64 µg/mL; in assay [30], 8 µg/mL; in assay [31], 8 µg/mL. The MIC is 4 µg/mL in assay [1], 1.5 µg/mL in assay [2] and 1.5 µg/mL in assay [3]. For the same molecule, the TIME worked out at 6 h in assay [8] and 4 h in assay [9]. Moreover, the Activity entry in assay [10], in assay [11], in [21], in assay [22] and in assay [23] was “Dose-dependent effect” each time. Further, the result in assay [12], in assay [13], in assay [14], in assay [28] and in assay [29] was inactive. Moreover, the result in assay [15], in [16], in assay [17], in assay [18], in assay [19] and in assay [20] was Active. Also, the result in assay [24], in assay [25], in [26] and in assay [27] was Active. In addition, the inhibition entry in assay [32] is “inactive”.

With COLISTIN, the MIC was determined as 32 µg/mL in [4]; 4 µg/mL in [5]; 2 µg/mL in assay [6]; 32 µg/mL in assay [7]; 4 µg/mL in assay [30]; 32 µg/mL in assay [31].

With `C[C@@H](O)[C@H]1C(=O)N2C(C(=O)O)=C(S[C@@H]3CN[C@H](C(=O)N(C)C)C3)[C@H](C)[C@H]12` [MEROPENEM], the minimum inhibitory concentration (MIC) in assay [1], in assay [2] and in [3] was over 32 µg/mL each time.

For the molecule `CCN1CCN(C(=O)N[C@@H](C(=O)N[C@@H]2C(=O)N3[C@@H]2SC(C)(C)[C@@H]3C(=O)O)c2ccccc2)C(=O)C1=O` [PIPERACILLIN], the minimum inhibitory concentration (MIC) in [33] was 96 µg/mL; in assay [34], 64 µg/mL; in assay [35], 96 µg/mL.

On to `O=C(O)c1cn(C2CC2)c2cc(N3CCNCC3)c(F)cc2c1=O` [CIPROFLOXACIN], for which the minimum inhibitory concentration (MIC) in assay [1], in [2] and in assay [3] was over 32 µg/mL in each case.

(Values after ChEMBL document CHEMBL1649224, “Involvement of pmrAB and phoPQ in polymyxin B adaptation and inducible resistance in non-cystic fibrosis clinical isolates of Pseudomonas aeruginosa” (2009).)
